ChEMBL document CHEMBL3352156, “Endoplasmic reticulum stress suppressive compounds from the edible mushroom Mycoleptodonoides aitchisonii” (J Nat Prod, 2014)
The source made the active and inactive calls. No cut-off for these calls is given here.

Experiments:
N2a [1] = assay: Protection against tunicamycin-induced ER-stress-dependent mouse Neuro2a cell death assessed as cell viability after 24 hrs by MTT assay; format: functional, cell-based
Procedure, shortened: (§1)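 Neuro2a cells in D-MEM with 10% FBS, seeded at 2000 cells/well and grown 24 h. Pretreated 6 h with graded compound levels in serum-free D-MEM, then stressor added to final 0.5 μg/mL tunicamycin or 10 nM thapsigargin for 24 h. MTT 0.25 mg/mL for 2 h, stopped with SDS/DMF, A570. Viability as percent of untreated cells; TG mean ± SE, n = 10−12; Tukey–Kramer tests.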

N2a [2] = assay: Protection against thapsigargin-induced ER-stress-dependent mouse Neuro2a cell death assessed as cell viability at > 50 uM after 24 hrs by MTT assay; format: functional, cell-based; procedure, shortened: as §1

Compound	Activity (N2a [1])	Activity (N2a [2])
CC1=C(C)C(C)(O)OC1=O (stereo unspecified)	inactive	Active
OCC[C@H](O)[C@H](O)Cc1ccccc1	inactive	Active
OCC[C@H](O)CCc1ccccc1	inactive	Active
CC1=C(CO)C(C)(O)OC1=O (stereo unspecified)	inactive	Active
CC(=O)[C@@H]1COC(=O)[C@H]1C	inactive	Active
CC(=O)[C@@H]1COC(=O)[C@@H]1C	inactive	inactive
CC1=C(C(C)O)C(O)OC1=O (stereo unspecified)	inactive	Active
C[C@@H](O)[C@H]1COC(=O)[C@@H]1C	inactive	Active
